Redox H2O2 prof = compounds producing H2O2 with reducing agent – biochemical, NIH compound library profiling, artefact control for MLSCN library redox annotation, primary screen | DTT-dependent redox cycling H2O2, phenol red/HRP absorbance; 100% = 100 µM peroxide control, 0% = buffer | activation, % at 10 µM | 200,000 compounds, 0.03% hits;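 active means activation of at least 50% relative to the plate's high and low controls in the primary single-dose screen; inactive means activation below 50%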;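 further: compound incubated with DTT at 0.8 mM final as the reducing agent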
RBBP9 inhibitor = inhibitors of human serine hydrolase RBBP9. inhibition, % at 7.94 µM. 220,000 compounds, 0.2% hits. O75884. recombinant RBBP9, FP-Rh probe fluorescence polarization;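 active means inhibition above the campaign mean of all tested compounds plus 3 SD, cut at about 14% in these data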;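 further: plate controls were DMSO wells with RBBP9 for no effect and wells lacking RBBP9 protein for full effect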
Target sequence (O75884 whole entry, looked up): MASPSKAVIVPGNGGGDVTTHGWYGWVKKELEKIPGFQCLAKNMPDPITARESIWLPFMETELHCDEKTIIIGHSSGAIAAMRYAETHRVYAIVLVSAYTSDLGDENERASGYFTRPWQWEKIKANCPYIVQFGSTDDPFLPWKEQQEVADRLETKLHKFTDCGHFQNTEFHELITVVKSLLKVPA
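System: RBBP9 protein | Quantity: 2.5 µM RBBP9 dispensing solution, before mixing | Reagent: FP-Rh probe, 375 nM dispensing solution | Timing: Enzyme-compound preincubation 30 min, then probe labeling 45 min, 25 °C | Measured by: Fluorescence polarization | Read-out: % inhibition | Replication: One well per compound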
Arbovirus anti = arbovirus infection inhibition; arbovirus infection cell-based antiviral screen; inhibition, % at 10 µM; 200,000 compounds, 0.37% hits; AID 1251; in the data active means inhibition above about 30%
PKD1 inh = inhibitors of human PKD1 kinase; PKD1 kinase fluorescence polarization assay; Q15139; inhibition, % (concentration not given with the values); 200,000 compounds, 0.056% hits; AID 797; in the data active means inhibition above about 50%
p97 ATPase inh = inhibitors of human p97 ATPase. P55072. recombinant p97 ATPase, Kinase-Glo ATP luminescence, 3 h. inhibition, % at 8 µM. 220,000 compounds, 0.42% hits. AID 1481; in the data active means inhibition above about 15%;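 further: 0% = DMSO vehicle and 100% = wells lacking enzyme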
Wee1 degr inh = blocks degradation of human Wee1 kinase. P30291. HeLa Luc-Wee1K328M stability, luciferase luminescence; 100% = proteasome inhibitor MG132 effect. reporter increase, % at 5 µM. 220,000 compounds, 1.2% hits. AID 1321;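 active means activation above the mean of all tested compounds plus 3 SD, set per screening run, cut at about 8.8% in these data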;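 further: cells exposed to compound for 20 h before luminescence read; 0% = DMSO alone and 100% = MG132 at 30 µM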
p97 inh conf = confirmation of human p97 ATPase inhibitors. shares compounds with p97 ATPase inh. recombinant p97 ATPase, Kinase-Glo ATP luminescence. inhibition, % at 8 µM. 760 compounds, 44% hits. AID 1517;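 active means percent inhibition of p97 ATPase above a set limit, the primary screen's mean plus 3 SD, cut at about 15% in these data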;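 further: 0% = DMSO wells and 100% = wells lacking p97 protein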
Starred values were filed as active, the others as inactive; / = no result given. This is a sample that favours compounds with a hit; in the whole collection about 2.2% have one here.

SMILES | Redox H2O2 prof | RBBP9 inhibitor | Arbovirus anti | PKD1 inh | p97 ATPase inh | Wee1 degr inh | p97 inh conf
CC(C)c1nc2sc3c(=S)nc[nH]c3c2c2c1CCC2 | / | -1 | / | / | 42* | -1 | 41*
Cn1c2ccccc2c(=O)c2c(=O)n(Cc3ccco3)c(-c3ccc(Cl)cc3Cl)nc21 | / | -13 | / | / | 33* | -2 | 24*
CC(OC(=O)C12CC3CC(CC(O)(C3)C1)C2)C(N)=O (stereo unspecified) | 0 | -7 | -2 | 1 | 3 | -1 | /
O=C(c1cccs1)N1CCN(Cc2ccccc2[N+](=O)[O-])CC1 | 0 | -2 | -1 | -14 | 2 | -1 | /
O=c1c2ccccc2sn1-c1ccc(S(=O)(=O)N2CCCC2)cc1 | 0 | -10 | 1 | -16 | 2 | 1 | /
COc1cc(/C=C2\C(=O)N(CCC#N)N=C2C)ccc1OCC(=O)Nc1ccccc1 | 0 | 8 | -6 | -6 | 29* | 2 | 4
CCOc1ccc(NC(=O)c2ccc(NC(=S)NC3CCCCC3)cc2)cc1 | 0 | -3 | -16 | -1 | 15* | 0 | 9
Cc1cccc(NC(=O)c2ccc([N+](=O)[O-])s2)c1C | 0 | 4 | -38 | 6 | 4 | 2 | /
O=S(=O)(c1cccs1)N1CN(Cc2ccc(Cl)cc2)c2nc3ccccc3nc21 | 3 | -4 | -1 | -5 | 0 | 7 | /
O=C(/C=C/c1c(F)cccc1Cl)Nc1ncccn1 | 0 | -3 | -19 | -3 | -4 | 5 | /
COc1ccc2nc(C)cc(SCC(=O)NNC(=O)COc3ccccc3)c2c1 | -1 | -5 | 5 | -2 | 15* | 0 | 10
OCC(CO)(CO)N=Cc1c(O)ccc2ccccc12 | 0 | -1 | 23 | -13 | 29* | 3 | 8
CC(C)[C@H](NC(=O)Nc1ccccc1F)C(=O)O | 0 | 8 | 1 | -2 | 15* | -2 | 8
COc1ccc(/C=C(/NC(=O)c2cccc([N+](=O)[O-])c2)C(=O)O)cc1OC | 1 | -6 | 3 | 5 | 2 | 3 | /
O=[N+]([O-])c1ccc(N2CCN(S(=O)(=O)c3ccccc3)CC2)cc1NCC1CCCO1 (stereo unspecified) | 0 | -9 | 0 | -11 | -2 | 0 | /
N#C/C(=C(/O)CCl)c1nc(-c2ccccc2)cs1 | / | -8 | / | / | 40* | -2 | 38*
Cc1c(CCOC(=O)C23CC4CC(CC(C4)C2)C3)sc[n+]1CC#N | 0 | -6 | -1 | -9 | 0 | 4 | /
CCOC(=O)CSc1nnnn1-c1cc(OC)c(Cl)cc1OC | -6 | -3 | 2 | -9 | -3 | 3 | /
O=C(NNC(=S)NC(=O)c1cccnc1)c1ccc(F)cc1 | / | -7 | / | / | 15* | -3 | 9
CC(C)CC1CC(C)(c2csc(NNC(=O)c3ccccc3)n2)OC1=O (stereo unspecified) | -1 | -10 | -5 | 0 | -2 | 1 | /
O=C(Nc1cccc(NC(=O)c2ccco2)c1)c1ccc2c(c1)OCCO2 | 0 | -7 | -4 | 6 | 17* | 3 | 5
S=C1NC2=C(CCC/C2=C\c2ccc(Cl)cc2)C(c2ccc(Cl)cc2)N1 (stereo unspecified) | / | 1 | / | / | 18* | -2 | 8
Cc1cc(C)nc(NS(=O)(=O)c2ccc(NC(=O)c3ccco3)cc2)n1 | 3 | 0 | 4 | -8 | 6 | -2 | /
Cc1nn(C)cc1CN(C)S(=O)(=O)c1cccc([N+](=O)[O-])c1 | 0 | -10 | 6 | 6 | -4 | -2 | /
CN(Cc1ccc(OCC(O)CN2CCCCC2)cc1)Cc1ccnc2ccccc12 (stereo unspecified) | 1 | 0 | 8 | 3 | 0 | 1 | /
SMILES | Redox H2O2 prof | RBBP9 inhibitor | Arbovirus anti | PKD1 inh | p97 ATPase inh | Wee1 degr inh | p97 inh conf
Fc1cc(F)c(C2SCCN2C(=S)Nc2cccc(C(F)(F)F)c2)c(F)c1 (stereo unspecified) | / | -6 | / | / | -4 | 5 | /
COc1ccc(-n2c(NC(=O)c3ccco3)c(C#N)c3nc4ccccc4nc32)cc1 | 0 | -6 | 15 | 9 | 32* | 2 | 29*
Cc1ccccc1OCC(=O)NCc1ccccc1 | -1 | -8 | 8 | -5 | -4 | -1 | /
O=C(NC1CCCC1)C(=O)N(c1ccccc1F)C(C(=O)NCC1CCCO1)c1cccs1 (stereo unspecified) | 0 | -7 | 2 | -9 | 4 | -2 | /
CCOC(=O)CNC(=S)N(CCCN1CCCCCC1)Cc1cccs1 | -1 | -9 | 1 | 0 | 2 | 0 | /
CN(C)S(=O)(=O)N1CCN(C(=O)c2cccs2)CC1 | 0 | 3 | 1 | -13 | 6 | -2 | /
CCCc1nc(C(C)(C)O)c(C(=O)O)n1Cc1ccc(-c2ccccc2-c2nn[nH]n2)cc1 | / | -4 | 7 | / | 4 | 7 | /
CC(C)N1C(=O)CC(Nc2cccc3cccc(N)c23)C1=O (stereo unspecified) | -1 | 14 | 4 | 3 | 18* | 0 | 3
O=S(=O)(c1ccc(Cl)cc1)c1snnc1-c1ccccc1 | 0 | 8 | -45 | -3 | 16* | 0 | 13
O=C(CCCN1C(=O)/C(=C/c2ccco2)SC1=S)Nc1ccccc1C(=O)O | / | -6 | / | / | 22* | -1 | 14
N#Cc1c(NC(=O)c2ccccc2Cl)n(Cc2ccccc2)c2nc3ccccc3nc12 | 4 | -3 | -21 | 1 | 38* | 3 | 47*
Cc1csc2c(=O)sc(NC(=O)c3ccc(F)cc3Cl)nc12 | / | -4 | / | / | 17* | 4 | 19*
Cc1nonc1NC(=O)CSc1nc2cc(Cl)ccc2c2c1CCCC2 | -3 | -6 | -2 | 3 | -3 | 1 | /
CC(C)=CCC1=C(OCC(=O)O)C(=O)c2ccccc2C1=O | / | 1 | / | / | 32* | 8 | 29*
CCO[C@@H]1OC(C(=O)Nc2ccccc2)=C[C@H](c2coc3ccccc3c2=O)[C@H]1CCCO | -2 | -8 | 2 | -1 | -1 | 0 | /
CCOC(=O)c1cncc(O)c1 | / | -8 | / | / | -5 | 8 | /
N#CC1=C(N)NC(=S)C(C(N)=O)C1c1ccc([N+](=O)[O-])cc1 (stereo unspecified) | 1 | 7 | -1 | -9 | -3 | -1 | /
CC(C)(C)SCCNS(=O)(=O)c1ccc(C#N)cc1 | / | -7 | / | / | 2 | 0 | /
COc1ccc(/C=N/NC(=O)c2cc(O)c(O)c(O)c2)cc1Cn1cc([N+](=O)[O-])cn1 | -2 | 7 | -12 | 8 | 17* | -3 | 31*
CCC(=O)Nc1cccc(-c2cn3ccsc3n2)c1 | 0 | -3 | -3 | 3 | 15* | 3 | 10
CCC(C)NC(=O)c1ccc(COc2ccccc2Cl)cc1 (stereo unspecified) | 2 | -4 | -7 | 3 | 0 | 3 | /
CC#CC#Cc1cccc(=O)o1 | / | -2 | / | / | 29* | -3 | 23*
O=C(CSc1nnc2ccccn12)N1CCc2ccccc21 | 10 | -7 | 10 | -1 | 2 | 3 | /

Screens as filed in PubChem BioAssay.
